Test results published in ChEMBL document CHEMBL1133660, “A potential melanoma tracer: synthesis, radiolabeling, and biodistribution in mice of a new nitridotechnetium bis(aminothiol) derivative pharmacomodulated by a N-(diethylaminoethyl)benzamide” (J Med Chem, 2000).

Key:
[1] = (§1) Partition coefficient (logP); assay type: physicochemical; conditions: octanol/water
Outline: (§2)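 Partition between octanol and pH 7.4 Tris buffer, reported as log P.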

[2] = as §1; assay type: physicochemical; conditions: octanol/water; outline: as §2; remark: listed apart in the source
[3] = organism: Mus musculus; assay: Tissue biodistribution of the syn isomer in the B16 murine melanoma tumor in mice at 24 hours; assay type: ADME, organism-based; conditions: in vivo
Outline: (§3)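 Male C57BL/6 J1 co mice given 5 × 10^5 viable B16 melanoma cells subcutaneously; tumors palpable after 10 days. 0.74 MBq 99mTc-labeled complex injected iv via tail vein. n = 3 per time point; sacrifice by exsanguination at 5 min, 15 min, 1, 3, 6 and 24 h. Tissues weighed and γ-counted; results as % injected dose/gram of tissue.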

[4] = Tumor / liver ratio observed after 6 hours of injection; assay type: ADME
[5] = organism: Mus musculus; assay: Tissue biodistribution of the syn isomer in the B16 murine melanoma tumor in mice at 3 hours; assay type: ADME, organism-based; conditions: in vivo; outline: as §3
[6] = organism: Mus musculus; assay: Tissue biodistribution of the syn isomer in the B16 murine melanoma tumor in mice at 1 hour; assay type: ADME, organism-based; conditions: in vivo; outline: as §3
[7] = Tumor / liver ratio observed after 1 hour of injection; assay type: ADME, tissue-based
[8] = organism: Mus musculus; assay: Tissue biodistribution of the syn isomer in the B16 murine melanoma tumor in mice at 6 hours; assay type: ADME, organism-based; conditions: in vivo; outline: as §3
[9] = Tumor / liver ratio observed after 3 hours of injection; assay type: ADME, tissue-based
[10] = Tumor / liver ratio observed after 24 hours of injection; assay type: ADME, tissue-based

logP [1] | logP [2] | ID/g [3] [%] | Tumor/liver ratio [4] | ID/g [5] [%] | ID/g [6] [%] | Tumor/liver ratio [7] | ID/g [8] [%] | Tumor/liver ratio [9] | Tumor/liver ratio [10] | Molecule
-0.45 | -0.3 |  |  |  |  |  |  |  |  | CCN(CC)CCNC(=O)c1ccc(COCC(CNCC(C)(C)S)NCC(C)(C)S)cc1 (stereo not drawn)
 |  | 0.79 | 3.71 | 3.85 | 6.75 | 1.12 | 3.53 | 1.05 | 4.94 | CCN(CC)CCNC(=O)c1ccc([125I])cc1
 |  | 0.04 | 0.1 | 0.2 | 0.75 | 0.18 | 0.11 | 0.1 | 0.06 | (TcN-BAT)nitridotechnetium complex of bis(aminoethanethiol)
